How the values were obtained:
HT-29 = test: Cytotoxicity against human HT-29 cells; assay type: functional, cell-based
Method in brief: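 HT-29 human colon cancer cells treated with serial dilutions of test samples. IC50 derived by nonlinear regression. Measured in triplicate in two independent experiments. Paclitaxel served as positive control.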

[1] = molecular target: T1, Solute carrier family 2, facilitated glucose transporter member 1 (Homo sapiens) (UniProt P11166); test: Inhibition of GLUT-1 in human H1299 cells assessed as 2-deoxy-D-[3H]glucose uptake at 30 uM incubated for 15 mins prior to 2-deoxy-D-[3H]glucose challenge measured after 10 mins by liquid scintillation counting analysis (reference value: 100%); assay type: cell-based; design: scale not given: the % may be the effect or the level left
T1 sequence (whole entry): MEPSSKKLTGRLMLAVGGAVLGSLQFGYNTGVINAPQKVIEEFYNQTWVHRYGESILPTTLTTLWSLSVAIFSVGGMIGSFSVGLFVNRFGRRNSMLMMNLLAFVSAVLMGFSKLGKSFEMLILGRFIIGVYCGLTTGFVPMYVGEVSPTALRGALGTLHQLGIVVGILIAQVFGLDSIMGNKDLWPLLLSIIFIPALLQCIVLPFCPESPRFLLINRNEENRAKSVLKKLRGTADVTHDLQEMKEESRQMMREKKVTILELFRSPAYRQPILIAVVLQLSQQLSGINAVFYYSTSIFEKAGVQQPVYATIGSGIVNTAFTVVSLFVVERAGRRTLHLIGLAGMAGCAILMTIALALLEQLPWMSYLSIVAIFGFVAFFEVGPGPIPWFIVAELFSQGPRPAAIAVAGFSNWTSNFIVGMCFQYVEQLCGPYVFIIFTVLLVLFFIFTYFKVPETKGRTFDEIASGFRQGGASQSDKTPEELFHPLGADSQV
Method in brief: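 Before dosing, H1299 human lung cancer cells were washed and held in serum-free DMEM for 2 h at 37 °C in 10% CO2, then in KRP buffer for 30 min at 37 °C. Compound was added at 30 μM final and incubated 15 min at 37 °C. Uptake was started with 37 MBq/L 2-deoxy-3H glucose plus 1 mM glucose (final) and stopped after 10 min by three cold PBS washes. Cells were NaOH-lysed and lysate radioactivity read by scintillation counting. Vehicle served as negative control and WZB117 (30 μM) as positive control. n = 3.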

P388 = test: Cytotoxicity against mouse P388 cells; assay type: functional, cell-based

Row | SMILES | IC50 (HT-29) | Activity [1] | IC50 (P388)
1 | O=C1C[C@@H]2C3=C(C=C[C@@H]2O1)O[C@@H](c1ccccc1)CC3=O [CRYPTOCARYANONE A] | 10.9 µM |  | 
2 | O=C1CCC[C@@H]2C[C@H](C[C@](O)(CCc3ccccc3)O2)c2c(cc(O)c(C(=O)/C=C/c3ccccc3)c2O)O1 | > 10 µM |  | 
3 | O=C(Oc1cccc(F)c1OC(=O)c1cccc(O)c1)c1cccc(O)c1 |  | 15.7% | 
4 | CC(=O)O[C@H]1C(=O)[C@@]2(C)[C@H]([C@H](OC(=O)c3ccccc3)[C@]3(O)C[C@H](OC(=O)[C@H](O)[C@@H](NC(=O)c4ccccc4)c4ccccc4)C(C)=C1C3(C)C)[C@]1(OC(C)=O)CO[C@@H]1C[C@@H]2O [PACLITAXEL] | > 10 µM |  | 
5 | O=C1C[C@@H]2/C(=C(O)\C=C\c3ccccc3)C(=O)C=C[C@@H]2O1 [CRYPTOCARYONE] | 0.32 µM | 58.7% | 0.04 µM
6 | O=C1C[C@@H]2C3=C(O[C@H](c4ccccc4)CC3=O)[C@@H]3[C@H]([C@@H]2O1)[C@H]1C[C@@H]2OC(=O)C[C@@H]2[C@@]3(C(=O)/C=C/c2ccccc2)C1=O | > 10 µM |  | 
7 | O=C(O)C[C@H]1CC=CC(=O)/C1=C(O)/C=C/c1ccccc1 | > 10 µg/mL |  | 
8 | O=C(/C=C/c1ccc(O)cc1)OCCCCCCCCCCCCCCCCOC(=O)/C=C/c1ccc(O)cc1 | > 10 µM |  | 
9 | O=C1C[C@@H]2C3=C(O[C@H](c4ccccc4)CC3=O)[C@@H]3[C@@H]([C@@H]4C=C5O[C@H](c6ccccc6)CC(=O)[C@@]53[C@H]3CC(=O)O[C@@H]43)[C@@H]2O1 | > 10 µM |  | 
